Measured values reported in ChEMBL document CHEMBL1153167, “Gastroprotective flavonoid constituents from Oroxylum indicum Vent” (Bioorg Med Chem Lett, 2010).
Calls of active or inactive are those of the source. The rule behind the calls is not given here.

What was measured:
Type in all cases: functional, organism-based
Design in all cases: dose 25 mg/kg
Rattus norvegicus [1] = test: Gastroprotective activity against pylorus ligation-induced ulcer in 48 hrs fasted Wistar rat at 25 mg/kg rat pretreated 1 hr before pylorus ligation measured after 4 hrs
Outline: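 Rats fasted 48 h, six per group, were dosed as a 1% Tween-80 suspension at 1 mL per rat. After 1 h the pylorus was ligated under anesthesia. Animals were killed 4 h after ligation for evaluation. Read-out is % protection, mean ± SD.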

Rattus norvegicus [2] = test: Gastroprotective activity against cold restraint-induced ulceritis in Wistar rat at 25 mg/kg, po pretreated before cold restraination measured after 2 hrs
Outline: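 After the oral dose, rats (six per group) were restrained at 4 °C for 2 h. The stomach was then opened along the greater curvature and severity was scored as mean ulcer index. Read-out is % protection, mean ± SD.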

Rattus norvegicus [3] = test: Gastroprotective activity against ethanol-induced ulceritis in 48 hrs fasted Wistar rat at 25 mg/kg, po pretreated 1 hr before ethanol challenge followed by pylorus ligation measured after 4 hrs
Outline: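 Rats fasted 48 h, six per group, were dosed orally. Ethanol was given intragastrically 1 h later. One hour after the ethanol, the pylorus was ligated under anesthesia. Animals were killed 4 h after ligation and ulcers were indexed. Read-out is % protection, mean ± SD.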

Rattus norvegicus [4] = test: Gastroprotective activity against aspirin-induced ulceritis in Wistar rat at 25 mg/kg, po pretreated 5 days before aspirin challenge measured after 24 hrs of fasting
Outline: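 Rats, six per group, were dosed with test sample for five days, then given aspirin 200 mg/kg body weight suspended in 1% Tween-80. They were fasted 24 h and killed by cervical dislocation. Stomachs were opened along the greater curvature, washed with lukewarm saline and scored for ulcer index under a dissecting microscope. Read-out is % protection, mean ± SD.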

Row | Structure (SMILES) | Activity (Rattus norvegicus [1]) | Activity (Rattus norvegicus [2]) | Activity (Rattus norvegicus [3]) | Activity (Rattus norvegicus [4])
1 | COc1c(O)cc2c(c1O)C(=O)C[C@@H](c1ccccc1)O2 | Active | Active | Active | Active
2 | COc1ccc(-c2cc(=O)c3c(O)cc(OC)cc3o2)cc1 | inactive | inactive | inactive | inactive
3 | COc1c(O)cc2oc(-c3ccccc3)cc(=O)c2c1O | Active | Active | Active | Active
4 | COc1cc(O)c2c(=O)cc(-c3c(OC)cccc3O[C@H]3O[C@@H](CO)[C@H](O)[C@@H](O)[C@@H]3O)oc2c1 | inactive | inactive | inactive | inactive
5 | O=c1cc(-c2ccccc2)oc2cc(O)cc(O)c12 | Active | Active | Active | Active
6 | COc1cc(O)c2c(=O)cc(-c3ccccc3)oc2c1 | inactive | inactive | inactive | inactive
